# From ChEMBL document CHEMBL1764995, “Design, synthesis, and evaluation of novel 3,6-diaryl-4-aminoalkoxyquinolines as selective agonists of somatostatin receptor subtype 2” (J Med Chem, 2011)
# Experiments:
# [1] = Plasma clearance in dog at 2 mg/kg, iv and 10 mg/kg, po; format: ADME, organism-based, Canis lupus familiaris
# [2] = Half life in dog at 2 mg/kg, iv and 10 mg/kg, po; format: ADME, organism-based, Canis lupus familiaris; conditions: in vivo
# [3] = Volume of distribution at steady state in dog at 2 mg/kg, iv and 10 mg/kg, po; format: ADME, organism-based, Canis lupus familiaris; conditions: in vivo, read-out: Vdss
# [4] = species on record: Homo sapiens; assay: Selectivity for human SST2 over human SST1
# In short: (§1)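 Human sst1, sst2, sst3, sst4 or sst5 stably expressed in CHO cells; membrane displacement of 0.1 nM 125I-somatostatin-14 by compound 0-10000 nM, 30 min tracer preincubation then 3 h at room temperature, filtration and scintillation counting; selectivity taken from the binding values across subtypes.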
# [5] = species on record: Homo sapiens; assay: Selectivity for human SST2 over human SST3; in short: as §1
# [6] = species on record: Homo sapiens; assay: Selectivity for human SST2 over human SST5; in short: as §1
# [7] = target: T1, Somatostatin receptor type 2 (Homo sapiens, UniProt P30874); assay: Agonist activity at human SST2 expressed in CHO cells assessed as inhibition of forskolin-stimulated cAMP release after 40 mins by luminescence assay; format: functional, cell-based
# [8] = target: T1, Somatostatin receptor type 2; assay: Displacement of I125-somatostatin-14 from human SST2 expressed in CHO cells after 3 hrs by scintillation counting; format: cell-based
# [9] = target: T2, Gonadotropin-releasing hormone receptor (Homo sapiens, UniProt P30968); assay: Antagonist activity at GnRH receptor by GnRH; format: functional
# T2 sequence (P30968 whole entry): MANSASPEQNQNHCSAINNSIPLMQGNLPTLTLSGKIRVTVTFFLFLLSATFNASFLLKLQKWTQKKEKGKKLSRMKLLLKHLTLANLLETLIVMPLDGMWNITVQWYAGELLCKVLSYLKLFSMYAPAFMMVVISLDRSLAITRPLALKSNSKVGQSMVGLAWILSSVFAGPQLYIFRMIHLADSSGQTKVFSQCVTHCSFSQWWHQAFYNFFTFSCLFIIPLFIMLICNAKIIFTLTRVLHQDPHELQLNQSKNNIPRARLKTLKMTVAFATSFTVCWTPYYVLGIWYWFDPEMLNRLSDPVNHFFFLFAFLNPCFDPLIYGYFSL
# [10] = Plasma clearance in rat at 2 mg/kg, iv and 10 mg/kg, po; format: ADME, organism-based
# [11] = Half life in rat at 2 mg/kg, iv and 10 mg/kg, po; format: ADME, organism-based; conditions: in vivo
# [12] = Volume of distribution at steady state in rat at 2 mg/kg, iv and 10 mg/kg, po; format: ADME, organism-based; conditions: in vivo, read-out: Vdss
# [13] = Oral bioavailability in rat at 2 mg/kg, iv and 10 mg/kg, po iv; format: ADME, organism-based; conditions: in vivo
# [14] = Plasma clearance in rat at 2 mg/kg, iv and 5 mg/kg, po; format: ADME, organism-based
# [15] = Half life in rat at 2 mg/kg, iv and 5 mg/kg, po; format: ADME, organism-based; conditions: in vivo
# [16] = Volume of distribution at steady state in rat at 2 mg/kg, iv and 5 mg/kg, po; format: ADME, organism-based; conditions: in vivo, read-out: Vdss
# [17] = Oral bioavailability in rat at 2 mg/kg, iv and 5 mg/kg, po; format: ADME, organism-based; conditions: in vivo
# [18] = Plasma clearance in dog at 0.125 mg/kg, iv; format: ADME, organism-based, Canis lupus familiaris; set-up: dose 0.125 mg/kg, route intravenous
# In short: (§2)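 Dog PK after 0.125 mg/kg iv; plasma clearance (mL/min/kg), half-life (h) and steady-state volume of distribution (L/kg).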
# [19] = Half life in dog at 0.125 mg/kg, iv; format: ADME, organism-based, Canis lupus familiaris; set-up: dose 0.125 mg/kg, route intravenous; conditions: in vivo; in short: as §2
# [20] = Volume of distribution at steady state in dog at 0.125 mg/kg, iv; format: ADME, organism-based, Canis lupus familiaris; set-up: dose 0.125 mg/kg, route intravenous; conditions: in vivo, read-out: Vdss; in short: as §2
# [21] = system: Rattus norvegicus; assay: Antiangiogenic activity against laser-induced choroidal neovascularization rat model assessed as reduction in neovascular lesion area at 5 ug, intraocular administered once every 4 days; format: functional; set-up: scale not given: the % may be the effect or the level left
# In short: (§3)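 Laser-induced choroidal neovascularization in male Brown Norway rats (175-225 g). After lasering and topical 0.5% proparacaine, 5 μL vehicle (5% ethanol in PBS) or compound injected intravitreally 3 mm posterior to iris on days 0, 4 and 8; neovascular lesion area measured.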
# [22] = system: Rattus norvegicus; assay: Antiangiogenic activity against laser-induced choroidal neovascularization rat model assessed as reduction in neovascular lesion area at 15 ug, intraocular administered once every 4 days; format: functional; set-up: scale not given: the % may be the effect or the level left; in short: as §3
# [23] = system: Rattus norvegicus; assay: Antiangiogenic activity against laser-induced choroidal neovascularization rat model assessed as reduction in neovascular lesion area, intraocular administered once every 4 days; format: functional, organism-based; conditions: Eye; in short: as §3
# [24] = system: Rattus norvegicus; assay: Inhibition of secretagogue-induced growth hormone release in iv dosed Wistar rat plasma after 50 mins before secretagogue challenge measured after every 5 to 15 mins; format: functional, organism-based
# In short: (§4)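 Female Wistar rats (200-250 g) with jugular and carotid cannulas, pentobarbital-anesthetized (50 mg/kg ip); vehicle or compound given iv via jugular cannula, GH secretagogue (10 μg/kg iv) 50 min later.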
# [25] = system: Rattus norvegicus; assay: Inhibition of secretagogue-induced growth hormone release in Wistar rat assessed as reduction in plasma growth hormone area under the curve at 0.2 mg/kg, iv treated 50 mins before secretagogue challenge measured after every 5 to 15 mins; format: functional; set-up: scale not given: the % may be the effect or the level left; in short: as §4
# [26] = system: Rattus norvegicus; assay: Inhibition of secretagogue-induced growth hormone release in Wistar rat assessed as reduction in plasma growth hormone area under the curve at 2 mg/kg, iv treated 50 mins before secretagogue challenge measured after every 5 to 15 mins; format: functional; set-up: scale not given: the % may be the effect or the level left; in short: as §4
# [27] = Aqueous solubility of the compound; format: physicochemical; conditions: buffer
# T1 sequence (P30874 whole entry): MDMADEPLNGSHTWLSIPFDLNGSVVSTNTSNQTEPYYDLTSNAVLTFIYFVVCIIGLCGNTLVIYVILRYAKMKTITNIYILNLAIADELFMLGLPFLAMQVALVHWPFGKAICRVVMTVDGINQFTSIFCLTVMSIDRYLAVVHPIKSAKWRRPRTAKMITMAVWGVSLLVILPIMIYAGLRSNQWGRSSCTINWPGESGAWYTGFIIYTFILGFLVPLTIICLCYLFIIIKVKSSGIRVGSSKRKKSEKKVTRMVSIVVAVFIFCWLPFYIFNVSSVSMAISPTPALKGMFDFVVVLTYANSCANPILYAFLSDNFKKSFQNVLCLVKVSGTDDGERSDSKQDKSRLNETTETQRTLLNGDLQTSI
SMILES,IC50 [7] [nM],Ki [8] [nM],also measured
Cc1cc(C)cc(-c2cnc3cc(Cl)c(-c4ccc(=O)[nH]c4)cc3c2OCC[C@H]2CCCCN2)c1,0.29,0.27,clearance [1]: 5 mL/min/kg; half-life [2]: 0.55 h; Vd [3]: 0.094 L/kg; fold change (FC) [4]: > 1000; fold change (FC) [5]: > 1000; fold change (FC) [6]: > 1000
Cc1cc(C)cc(-c2c(OCC[C@H]3CCCCN3)c3cc(-c4ccc(F)cc4)c(Cl)cc3[nH]c2=O)c1,,1.5,
Cc1cc(C)cc(-c2cnc3cc(Cl)c(C(=O)Nc4ccncn4)cc3c2OCC[C@H]2CCCCN2)c1,,20,IC50 [9]: 2440 nM
Cc1cc(C)cc(-c2c(OCCC3CCCCN3)c3cc(-c4ccncn4)c(Cl)cc3[nH]c2=O)c1 (configuration not stated),,1400,IC50 [9]: 3.2 nM
Cc1cc(C)cc(-c2cnc3cc(Cl)c(-c4cnn(C)c4)cc3c2OCC[C@H]2CCCCN2)c1,,,clearance [10]: 14 mL/min/kg; half-life [11]: 3.7 h; Vd [12]: 3.1 L/kg; bioavailability [13]: 27%; fold change (FC) [4]: > 1000; fold change (FC) [5]: > 1000; fold change (FC) [6]: > 1000
Cc1cc(C)cc(-c2cnc3cc(Cl)c(-c4ccc(Cl)nc4)cc3c2OCC[C@H]2CCCCN2)c1,11,0.13,
Cn1cc(-c2cc3c(OCC[C@H]4CCCCN4)c(-c4cccc(CO)c4)cnc3cc2Cl)cn1,8.3,0.13,
COc1ccc(-c2cc3c(OCC[C@H]4CCCCN4)c(-c4cc(C)cc(C)c4)cnc3cc2Cl)cn1,50,0.65,
Cc1cc(C)cc(-c2cnc3cc(Cl)c(-c4cccnc4)cc3c2OCC[C@H]2CCCCN2)c1,8.3,0.13,
Cc1cc(C)cc(-c2cnc3cc(Cl)c(-c4ccc(N)nc4)cc3c2OCC[C@H]2CCCCN2)c1,34,0.6,

# The next lines start with results.
IC50 [7] [nM],Ki [8] [nM],SMILES,also measured
11,0.13,OCc1cccc(-c2ccc3ncc(-c4cccc(CO)c4)c(OCC[C@H]4CCCCN4)c3c2)c1,
13,0.1,Cc1cc(C)cc(-c2cnc3cc(Cl)c(-c4ccc(CO)cc4)cc3c2OCC[C@H]2CCCCN2)c1,
0.38,0.08,Cc1cc(C)cc(-c2cnc3cc(Cl)c(-c4cccc(C(N)=O)c4)cc3c2OCCCN)c1,
0.38,0.08,Cc1cc(C)cc(-c2cnc3cc(Cl)c(-c4ccc(O)cc4)cc3c2OCC[C@H]2CCCCN2)c1,
4.8,0.025,Cc1cc(C)cc(-c2cnc3cc(Cl)c(-c4cccc(O)c4)cc3c2OCCCN)c1,clearance [14]: 52 mL/min/kg; half-life [15]: 2.9 h; Vd [16]: 9.4 L/kg; bioavailability [17]: 17%; clearance [18]: 7.1 mL/min/kg; half-life [19]: 11 h; Vd [20]: 5.7 L/kg; Activity [21]: 35%; Activity [22]: 53%; Activity [23]: Dose-dependent effect; inhibition [24]: Dose-dependent effect; Activity [25]: 38%; Activity [26]: 91%; solubility [27]: Insoluble
1.1,0.037,Cc1cc(C)cc(-c2cnc3cc(Cl)c(-c4cccc(O)c4)cc3c2OCC[C@H]2CCCCN2)c1,
0.39,0.038,Cc1cc(C)cc(-c2cnc3cc(Cl)c(-c4cccc(C(N)=O)c4)cc3c2OCC[C@H]2CCCCN2)c1,
20,0.11,Cc1cc(C)cc(-c2cnc3cc(Cl)c(-c4ccncc4)cc3c2OCC[C@H]2CCCCN2)c1,
4.7,0.12,Cc1cc(C)cc(-c2cnc3cc(Cl)c(-c4ccc(F)nc4)cc3c2OCC[C@H]2CCCCN2)c1,
